In PubChem BioAssay AID504324 (Broad Institute, 2011) one finds AC50 and activity change, negative = decrease data, which are given here for six compounds.

In assay [1] the test system is U2OS HRE-luciferase reporter, zinc medium, luminescence. The assay can be described thus: HIF pathway activation under zinc exposure, dose response, mechanism study for HIF pathway activator project, U2OS HRE-luc cells, zinc medium, dry powder (AID 504324). The procedure, abridged: (§1)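 assay system = human osteosarcoma U2OS cells stably expressing 3×HRE-driven luciferase reporter | medium = phenol red-free DMEM with FBS and 50 µM zinc | compound = 8-point, 3-fold compound series | schedule = cells plated 24 h before dosing, compound exposure 24 h, 37 °C | measured by = luciferase luminescence, Steady-Glo reagent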

Assay in assay [2]: as above
Particulars: U2OS HRE-luciferase reporter, zinc medium, luminescence; at 38 µM (top of the series). An outline of the steps:
as §1
(A reporter such as luciferase makes a cellular process visible.)

Active and inactive are the calls of the source.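 How the source made its calls: active means compounds lowering the signal whose fitted half-maximal concentration is at most ten times their top tested dose; inconclusive means flat curve with a 30 to 70% drop, or poor fit; inactive means rising signal, flat curve, or potency beyond limit.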 A value given as a limit tells only on which side of the number the result lay.

A word on the AC50: it is the concentration at which the activity in the assay is half-maximal. For `Oc1ccc(CNC2CCc3ccccc32)c2cccnc12` (stereo unspecified), the AC50 in assay [1] is > 38 µM (inactive).

Take `c1ccc(-c2nnc(-c3ccccn3)nc2Nc2cnc3ccccc3n2)cc1`: in assay [1], the AC50 was 10.6 µM.

For the compound `c1ccc(-c2nnc(-c3ccccn3)nc2Nc2nc3ccccc3s2)cc1`, in assay [1], the AC50 is 5.6 µM.

As for `CC(C)(C)OC(=O)N1CCN(Cc2ccc(O)c3ncccc23)CC1`, the activity change, negative = decrease in assay [2] was 28.3% (inactive).

For `CN(C)c1nc(-c2ccccn2)nnc1-c1ccccc1`, the activity change, negative = decrease in assay [2] is 3380% (inactive).

For `COc1ccccc1N1CCN(Cc2ccc(O)c3ncccc23)CC1`, the activity change, negative = decrease in assay [2] is 52.8% (inactive).
